Experimental data pooled from the literature.
Each line is one published result; the experiments were not run side by side.

With `C[C@@H]1[C@H](O)[C@@H](C)/C=C/C=C/C=C/C=C/C=C/C=C/C=C/[C@H](O[C@@H]2O[C@H](C)[C@@H](O)[C@H](N)[C@@H]2O)C[C@@H]2O[C@](O)(C[C@@H](O)C[C@@H](O)[C@H](O)CC[C@@H](O)C[C@@H](O)CC(=O)O[C@H]1C)C[C@H](O)[C@H]2C(=O)O` the inhibition was 7% (Leishmania donovani; parasite growth, imaging; THP-1; 20 nM, intracellular, amastigote).
`O=C1O[C@H]([C@@H](O)CO)C(O)=C1O` has an IC50 of 4.24 µg/mL (ABTS scavenging).
The IC50 of `CCCCCCCCC1NCCc2cc(O)c(O)cc21` (stereo not drawn) is reported as 47.5 µM (ABTS scavenging; 10 min, dark).
With `CCCCCCCCCCCCCCCCCCOc1ccccc1CC(=O)OCC[N+]1(C)CCCC1` the inhibition was 93.2% (NCI-H522; cell growth or viability, SRB; 10 µM).
`COc1cccc(C2NCCc3cc(O)c(O)cc32)c1O` (stereo not drawn) has an IC50 of 8.51 µM (ABTS scavenging; 10 min, dark).
The inhibition of `CCCCCCCCCCCCCCCCOP(=O)([O-])OCC[N+](C)(C)C` is reported as 100% (Leishmania donovani; parasite growth; THP-1; 40 µM, intracellular, amastigote).
The IC50 of `c1ccc(-c2ccc3c(c2)NC(C2Nc4cc(-c5ccccc5)ccc4O2)O3)cc1` (stereo not drawn) is reported as 9.21 µM (Leishmania donovani; parasite growth, resazurin; 72 h, promastigote).
`Oc1ccc(C2NCCc3cc(O)c(O)cc32)cc1O` (stereo not drawn) has an IC50 of 4.93 µM (ABTS scavenging; 10 min, dark).
`COc1cc(/C=C/C(=O)CC(=O)/C=C/c2ccc(O)c(OC)c2)ccc1O` gave an IC50 of 165 µg/mL (ABTS scavenging; 20 min).
`CCCCCCCCCCCCCCCCCCOc1ccccc1CC(=O)OCC[N+]1(C)CCCCC1` has an inhibition of 66.7% (NCI-H522; cell growth or viability, SRB; 10 µM).
The IC50 of `O=C1O[C@H]([C@@H](O)CO)C(O)=C1O` is reported as 62.8 µM (ABTS scavenging, absorbance).
`c1ccc(Oc2ccc(Nc3c4c(nc5ccccc35)CCC4)cc2)cc1` has an IC50 of 0.6 µM (Leishmania donovani; parasite growth, resazurin; promastigote).
The IC50 of `COc1cccc(C2NCCc3cc(O)c(O)cc32)c1` (stereo not drawn) is reported as 11.2 µM (ABTS scavenging; 10 min, dark).
`CCCCC[C@H](O)/C=C/[C@@H]1[C@@H](C/C=C\CCCC(=O)O)[C@@H](O)C[C@H]1O` gave an IC50 of greater than 100 µM (Leishmania donovani; parasite growth, resazurin; 72 h, promastigote).
For `CCOc1ccc(Nc2c3c(nc4ccccc24)CCC3)cc1`, the IC50 was 0.592 µM (Leishmania donovani; parasite growth; THP-1; intracellular, amastigote).
